# Laboratory results taken from publication PMC3172365 (Biochemistry, 2011).
# Biological target: T1, E. coli MutL (Escherichia coli, UniProt P23367)
# T1 sequence (P23367 1-615): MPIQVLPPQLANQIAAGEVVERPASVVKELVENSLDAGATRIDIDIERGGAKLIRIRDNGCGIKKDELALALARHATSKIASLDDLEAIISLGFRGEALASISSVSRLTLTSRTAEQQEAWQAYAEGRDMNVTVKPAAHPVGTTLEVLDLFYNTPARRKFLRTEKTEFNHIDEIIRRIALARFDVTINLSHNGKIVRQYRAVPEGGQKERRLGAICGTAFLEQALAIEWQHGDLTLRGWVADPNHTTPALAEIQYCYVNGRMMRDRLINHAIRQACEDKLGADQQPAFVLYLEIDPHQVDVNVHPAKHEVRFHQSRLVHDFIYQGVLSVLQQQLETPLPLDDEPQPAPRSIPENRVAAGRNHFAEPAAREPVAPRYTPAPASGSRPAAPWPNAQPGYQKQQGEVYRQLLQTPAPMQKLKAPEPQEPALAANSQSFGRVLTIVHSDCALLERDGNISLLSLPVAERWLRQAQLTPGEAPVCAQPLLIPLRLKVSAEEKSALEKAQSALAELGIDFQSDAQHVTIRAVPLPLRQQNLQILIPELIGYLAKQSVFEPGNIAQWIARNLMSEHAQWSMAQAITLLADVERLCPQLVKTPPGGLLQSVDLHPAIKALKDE
# Assay: analytical sedimentation velocity titration
# Type: binding
# Outline: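 Sedimentation velocity at 42,000 rpm and 25°C with purified MutL dialyzed into Buffer M (50 mM potassium phosphate pH 7.4, 50 mM KCl, 0.1 mM EDTA, 1 mM 2-mercaptoethanol) and filtered. Loading was 0.25–3.94 µM monomer, alone or with 1 mM MgCl2 + 35 µM AMPPNP (scanned 230/280 nm), or 1.75 µM dimer with varied AMPPNP (scanned 292 nm). Scans every 2.5 min gave c(s) distributions and weight-average s20,w.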
structure (smiles),measurement,value
Nc1ncnc2c1ncn2[C@@H]1O[C@H](COP(=O)(O)OP(=O)(O)NP(=O)(O)O)[C@@H](O)[C@H]1O [AMPPNP],Kd,25.6 µM
